Experimental data from ChEMBL document CHEMBL1944538, “Synthetic peptides derived from the sequence of a lasso peptide microcin J25 show antibacterial activity” (Bioorg Med Chem, 2012).
Converted amounts (≈) assume the structure as drawn. The source made the active and inactive calls. The rule behind the calls is not given here. Positions of bridges follow the written chain, without caps; N, C: chain ends. Residues, ends and D or L forms follow the SMILES beside them.

What was measured:
Salmonella typhimurium [1] = assay: Bactericidal activity against Salmonella Typhimurium ATCC 13311 after 24 hrs; assay type: functional, Salmonella enterica subsp. enterica serovar Typhimurium; settings: Salmonella enterica, ATCC 13311, 24 h
Summary of the method: (§1)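 For MBC, 10 µL from each clear well of the 24 h, 37 °C LB broth-dilution plate was spread on LB agar and incubated 24 h at 37 °C. MBC was the lowest concentration giving no growth on agar.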

[2] = Stability of the compound at 200 uM after overnight incubation by spot on lawn method in the presence of chymotrypsin; assay type: ADME
[3] = tested on: Salmonella enterica subsp. enterica serovar Newport; assay: Inhibition of oxygen consumption in Salmonella newport clinical isolate at 25 uM after 35 mins by Gilson Clarke oxygraph analysis; assay type: functional
Summary of the method: (§2)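 Cells were held 35 min at 37 °C with peptide at the stated concentration. Respiration rate over the next 5 min was measured polarographically with a Clark electrode oxygraph at 37 °C. Results are percent of a peptide-free control; three independent experiments, mean ± SD.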

Salmonella paratyphi [4] = assay: Antibacterial activity against Salmonella paratyphi up to 250 uM after 24 hrs by liquid growth inhibition assay; assay type: functional, organism-based; settings: Salmonella enterica subsp. enterica serovar Paratyphi A
Salmonella enteritidis [5] = assay: Antibacterial activity against Salmonella enteritidis AFLB 11 up to 250 uM after 24 hrs by liquid growth inhibition assay; assay type: functional, organism-based; settings: Salmonella enterica subsp. enterica serovar Enteritidis
Summary of the method: (§3)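 Liquid broth microdilution in LB. Peptide stocks were made in 20% methanol/water (1 or 2.5 mM), then serially doubled in water to final 0.01–100 or 0.5–250 µM. Inoculum was diluted to OD620 0.02–0.05. Plates ran 24 h at 37 °C and were read at OD620. MIC was the lowest concentration giving 100% growth inhibition (0.05 AU). Triplicate wells, three repeat experiments.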

Escherichia coli [6] = assay: Antibacterial activity against Escherichia coli DH5alpha up to 250 uM after 24 hrs by liquid growth inhibition assay; assay type: functional, organism-based; settings: DH5[alpha]; summary of the method: as §3
Salmonella typhimurium [7] = assay: Antibacterial activity against Salmonella Typhimurium ATCC 13311 after 24 hrs by liquid growth inhibition assay; assay type: functional, Salmonella enterica subsp. enterica serovar Typhimurium; settings: Salmonella enterica, ATCC 13311, 24 h; summary of the method: as §3
Enterococcus faecalis = assay: Antibacterial activity against Enterococcus faecalis ATCC 19433; assay type: functional, organism-based
[8] = Cytotoxicity against human MDA-MB-435 cells assessed as cell viability at 0.3 to 100 uM after 24 hrs by MTT assay; assay type: cell-based; settings: read-out: Activity
Summary of the method: (§4)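 MTT assay. MDA-MB-435 cells were kept in RPMI 1640 and MCF7 cells in DMEM, both with 10% FBS, penicillin and streptomycin, at 37 °C and 5% CO2. Cells were seeded at 1×10^4/well and grown 24 h. Samples came from 1 mM stocks in 10% DMSO/water, twofold diluted to 0.3125–100 µM, and applied for 24 h. MTT (5 mg/mL) was added for 3.5 h, then DMSO solubilization and A570. Viability is relative to untreated cells; triplicate, mean.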

[9] = Antibacterial activity against Salmonella newport clinical isolate after 24 hrs by liquid growth inhibition assay; assay type: functional, Salmonella enterica subsp. enterica serovar Newport; settings: Salmonella enterica; summary of the method: as §3
Salmonella enteritidis [10] = assay: Antibacterial activity against Salmonella enteritidis ATCC 13076 up to 250 uM after 24 hrs by liquid growth inhibition assay; assay type: functional, organism-based; settings: Salmonella enterica subsp. enterica serovar Enteritidis; summary of the method: as §3
Salmonella enteritidis [11] = assay: Antibacterial activity against Salmonella enteritidis AFLB 81 up to 250 uM after 24 hrs by liquid growth inhibition assay; assay type: functional, organism-based; settings: Salmonella enterica subsp. enterica serovar Enteritidis; summary of the method: as §3
Salmonella typhimurium [12] = assay: Antibacterial activity against Salmonella Typhimurium AFLB 25 after 24 hrs by liquid growth inhibition assay; assay type: functional, Salmonella enterica subsp. enterica serovar Typhimurium; settings: Salmonella enterica, AFLB 25, 24 h; summary of the method: as §3
[13] = Bactericidal activity against Salmonella choleraesuis ATCC 10708 after 24 hrs; assay type: functional, Salmonella enterica subsp. enterica serovar Choleraesuis; settings: Salmonella enterica, ATCC 10708, 24 h
Summary of the method: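 MBC: 10 μL from each clear well of the 24 h, 37 °C LB broth MIC plate spread on LB agar, incubated 24 h at 37 °C; MBC = lowest concentration with no growth on the plate.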

[14] = Cytotoxicity against human MCF7 cells assessed as cell viability at 0.3 to 100 uM after 24 hrs by MTT assay; assay type: cell-based; settings: read-out: Activity; summary of the method: as §4
[15] = Antibacterial activity against Salmonella choleraesuis ATCC 10708 after 24 hrs by liquid growth inhibition assay; assay type: functional, Salmonella enterica subsp. enterica serovar Choleraesuis; settings: Salmonella enterica, ATCC 10708, 24 h
[16] = Bactericidal activity against Salmonella newport clinical isolate after 24 hrs; assay type: functional, Salmonella enterica subsp. enterica serovar Newport; settings: Salmonella enterica; summary of the method: as §1
Salmonella enteritidis [17] = assay: Antibacterial activity against Salmonella enteritidis PT8 after 24 hrs by liquid growth inhibition assay; assay type: functional, Salmonella enterica subsp. enterica serovar Enteritidis; settings: Salmonella enterica, PT8, 24 h; summary of the method: as §3
[18] = Antibacterial activity against Salmonella heidelberg ATCC 8326 after 24 hrs by liquid growth inhibition assay; assay type: functional, Salmonella enterica subsp. enterica serovar Heidelberg; settings: Salmonella enterica, ATCC 8326, 24 h; summary of the method: as §3
Escherichia coli [19] = assay: Antibacterial activity against Escherichia coli MC4100 up to 250 uM after 24 hrs by liquid growth inhibition assay; assay type: functional, organism-based; summary of the method: as §3
Salmonella enteritidis [20] = assay: Bactericidal activity against Salmonella enteritidis ATCC P76 after 24 hrs by liquid growth inhibition assay; assay type: functional, Salmonella enterica subsp. enterica serovar Enteritidis; settings: Salmonella enterica, ATCC P76, 24 h
Staphylococcus aureus = assay: Antibacterial activity against Staphylococcus aureus ATCC 6538; assay type: functional, organism-based
[21] = Stability of the compound at 150 uM after 30 mins by RP-HPLC analysis in the presence of pepsin; assay type: ADME; settings: 0.5 h
Summary of the method: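 Peptide (150 µM) was incubated at 37 °C with pepsin (4% w/w) in 0.1 N HCl. Aliquots taken at 0 and 30 min were quenched into 0.1 N NaOH/70% methanol and centrifuged. Supernatant was analysed by C18 RP-HPLC (15–50% isopropanol/water, 0.05% TFA, 35 min, UV 220 nm). Fragments were identified by MALDI-TOF.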

[22] = Thermostability in boiling water after 3 hrs; assay type: physicochemical; settings: buffer
[23] = tested on: Salmonella enterica subsp. enterica serovar Montevideo; assay: Antibacterial activity against Salmonella montevideo 20 up to 250 uM after 24 hrs by liquid growth inhibition assay; assay type: functional; summary of the method: as §3
Salmonella enteritidis [24] = assay: Antibacterial activity against Salmonella enteritidis AFLB 41 up to 250 uM after 24 hrs by liquid growth inhibition assay; assay type: functional, organism-based; settings: Salmonella enterica subsp. enterica serovar Enteritidis; summary of the method: as §3
[25] = Cytotoxicity against human MCF7 cells assessed as cell viability at 3 uM after 24 hrs by MTT assay; assay type: cell-based; settings: read-out: Activity
[26] = Cytotoxicity against human MDA-MB-435 cells assessed as cell viability at 3 uM after 24 hrs by MTT assay; assay type: cell-based; settings: read-out: Activity
[27] = Cytotoxicity against human MDA-MB-435 cells assessed as cell viability up to 100 uM after 24 hrs by MTT assay; assay type: cell-based; settings: read-out: Activity; summary of the method: as §4
Salmonella enteritidis [28] = assay: Antibacterial activity against Salmonella enteritidis ATCC 13076 after 24 hrs by liquid growth inhibition assay; assay type: functional, Salmonella enterica subsp. enterica serovar Enteritidis; settings: Salmonella enterica, ATCC 13076, 24 h; summary of the method: as §3
Salmonella enteritidis [29] = assay: Antibacterial activity against Salmonella enteritidis AFLB 81 after 24 hrs by liquid growth inhibition assay; assay type: functional, Salmonella enterica subsp. enterica serovar Enteritidis; settings: Salmonella enterica, AFLB 81, 24 h; summary of the method: as §3
Escherichia coli [30] = assay: Antibacterial activity against Escherichia coli MC4100 after 24 hrs by liquid growth inhibition assay; assay type: functional; settings: MC4100, 24 h; summary of the method: as §3
Escherichia coli [31] = assay: Antibacterial activity against Escherichia coli DH5alpha after 24 hrs by liquid growth inhibition assay; assay type: functional; settings: DH5[alpha]; summary of the method: as §3
Salmonella typhimurium [32] = assay: Antibacterial activity against Salmonella Typhimurium ATCC 13311 up to 250 uM after 24 hrs by liquid growth inhibition assay; assay type: functional, organism-based; settings: Salmonella enterica subsp. enterica serovar Typhimurium; summary of the method: as §3
Salmonella paratyphi [33] = assay: Antibacterial activity against Salmonella paratyphi after 24 hrs by liquid growth inhibition assay; assay type: functional, Salmonella enterica subsp. enterica serovar Paratyphi A; settings: Salmonella enterica
[34] = tested on: Salmonella enterica subsp. enterica serovar Heidelberg; assay: Antibacterial activity against Salmonella heidelberg ATCC 8326 up to 250 uM after 24 hrs by liquid growth inhibition assay; assay type: functional; summary of the method: as §3
Salmonella enteritidis [35] = assay: Antibacterial activity against Salmonella enteritidis AFLB 41 after 24 hrs by liquid growth inhibition assay; assay type: functional, Salmonella enterica subsp. enterica serovar Enteritidis; settings: Salmonella enterica, AFLB 41, 24 h; summary of the method: as §3
[36] = Cytotoxicity against human MCF7 cells assessed as cell viability up to 100 uM after 24 hrs by MTT assay; assay type: cell-based; settings: read-out: Activity; summary of the method: as §4
[37] = tested on: Salmonella enterica subsp. enterica serovar Newport; assay: Inhibition of oxygen consumption in Salmonella newport clinical isolate at 0.25 uM after 35 mins by Gilson Clarke oxygraph analysis; assay type: functional; summary of the method: as §2
Salmonella enteritidis [38] = assay: Antibacterial activity against Salmonella enteritidis AFLB 11 after 24 hrs by liquid growth inhibition assay; assay type: functional, Salmonella enterica subsp. enterica serovar Enteritidis; settings: Salmonella enterica, AFLB 11, 24 h; summary of the method: as §3

## CC[C@H](C)[C@@H]1NC(=O)CNC(=O)[C@H](C(C)C)NC(=O)[C@H](Cc2ccccc2)NC(=O)[C@H](Cc2ccc(O)cc2)NC(=O)[C@@H]2CCC(=O)NCC(=O)NCC(=O)N[C@@H](C)C(=O)N[C@@H](CSSC[C@@H](C(=O)O)NC(=O)[C@H](Cc3ccccc3)NC(=O)[C@H](CO)NC(=O)[C@H]([C@@H](C)CC)NC(=O)[C@@H]3CCCN3C(=O)[C@H]([C@@H](C)O)NC(=O)CNC1=O)C(=O)N[C@@H](Cc1cnc[nH]1)C(=O)N[C@@H](C(C)C)C(=O)N1CCC[C@H]1C(=O)N2 (GGACHVPEYFVGIGTPISFC-OH; disulfide 4-20; lactam N-8)
Salmonella typhimurium [1]
  MBC: 125 µM (≈ 254 µg/mL)
[2]
  Stability: Unstable
[3]
  inhibition: Active
Salmonella paratyphi [4]
  Activity: inactive
Salmonella enteritidis [5]
  Activity: inactive
Escherichia coli [6]
  Activity: inactive
Salmonella typhimurium [7]
  MIC: 75 µM (≈ 153 µg/mL)
Enterococcus faecalis
  Activity: inactive
[8]
  viability at 24 h, up to 100 µM: > 90%
[9]
  MIC: 25 µM (≈ 50.9 µg/mL)
Salmonella enteritidis [10]
  Activity: inactive
Salmonella enteritidis [11]
  Activity: inactive
Salmonella typhimurium [12]
  MIC: 85 µM (≈ 173 µg/mL)
[13]
  MBC: 125 µM (≈ 254 µg/mL)
[14]
  viability at 24 h, up to 100 µM: > 90%
[15]
  MIC: 90 µM (≈ 183 µg/mL)
[16]
  MBC: 31.2 µM (≈ 63.6 µg/mL)
Salmonella enteritidis [17]
  MIC: 80 µM (≈ 163 µg/mL)
[18]
  MIC: 83 µM (≈ 169 µg/mL)
Escherichia coli [19]
  Activity: inactive
Salmonella enteritidis [20]
  MBC: 125 µM (≈ 254 µg/mL)
Staphylococcus aureus
  Activity: inactive
[21]
  Stability: Unstable
[22]
  Stability: Stable
[23]
  Activity: inactive
Salmonella enteritidis [24]
  Activity: inactive

## COc1cccc2c1C(=O)c1c(O)c3c(c(O)c1C2=O)C[C@@](O)(C(=O)CO)C[C@@H]3O[C@H]1C[C@H](N)[C@H](O)[C@H](C)O1 [DOXORUBICIN]
[25]
  viability at 24 h, 3 µM: 20%
[26]
  viability at 24 h, 3 µM: 20%

## CC[C@H](C)[C@H](NC(=O)CNC(=O)[C@@H](NC(=O)[C@H](Cc1ccccc1)NC(=O)[C@H](Cc1ccc(O)cc1)NC(=O)[C@@H]1CCC(=O)NCC(=O)NCC(=O)N[C@@H](C)C(=O)NCC(=O)N[C@@H](Cc2cnc[nH]2)C(=O)N[C@@H](C(C)C)C(=O)N2CCC[C@H]2C(=O)N1)C(C)C)C(=O)NCC(=O)N[C@H](C(=O)N1CCC[C@H]1C(=O)N[C@H](C(=O)N[C@@H](CO)C(=O)N[C@@H](Cc1ccccc1)C(=O)N[C@@H](Cc1ccc(O)cc1)C(=O)NCC(=O)O)[C@@H](C)CC)[C@@H](C)O [MICROCIN J25] (GGAGHVPEYFVGIGTPISFYG-OH; lactam N-8)
[27]
  viability at 24 h: > 80%
Salmonella enteritidis [28]
  MIC: 1.8 µM (≈ 3.79 µg/mL)
Salmonella enteritidis [29]
  MIC: 1.7 µM (≈ 3.58 µg/mL)
Escherichia coli [30]
  MIC: 5 µM (≈ 10.5 µg/mL)
Escherichia coli [31]
  MIC: 5 µM (≈ 10.5 µg/mL)
Salmonella typhimurium [32]
  Activity: inactive
Salmonella paratyphi [33]
  MIC: 1.5 µM (≈ 3.16 µg/mL)
[9]
  MIC: 0.5 µM (≈ 1.05 µg/mL)
Salmonella typhimurium [12]
  MIC: 2.8 µM (≈ 5.9 µg/mL)
[34]
  Activity: inactive
Salmonella enteritidis [35]
  MIC: 1.6 µM (≈ 3.37 µg/mL)
[15]
  MIC: 1.5 µM (≈ 3.16 µg/mL)
Salmonella enteritidis [17]
  MIC: 1.5 µM (≈ 3.16 µg/mL)
[36]
  viability at 24 h: > 80%
[37]
  inhibition: Active
Salmonella enteritidis [38]
  MIC: 2 µM (≈ 4.21 µg/mL)
[23]
  Activity: inactive
